Assay results: ChEMBL document CHEMBL4477237, “Structure-Based Design of β5c Selective Inhibitors of Human Constitutive Proteasomes” (J Med Chem, 2016)
Values belong to the molecule of their own block, whether it stands above or below them. Activity calls are given as the source filed them. The calls are words filed in the database; no cut-off is given here.

Columns and labels:
[1] = molecular target: T1, Proteasome Macropain subunit MB1 (Homo sapiens) (UniProt P28074); assay: Inhibition of catalytic activity of immunoproteasome 20s subunit beta5/constitutive 20s subunit beta5 in human AMO1 cells assessed as accumulation of ubiquitinated-GFP at 3 uM after 1 hr by FACS analysis; format: cell-based
T1 sequence (whole entry): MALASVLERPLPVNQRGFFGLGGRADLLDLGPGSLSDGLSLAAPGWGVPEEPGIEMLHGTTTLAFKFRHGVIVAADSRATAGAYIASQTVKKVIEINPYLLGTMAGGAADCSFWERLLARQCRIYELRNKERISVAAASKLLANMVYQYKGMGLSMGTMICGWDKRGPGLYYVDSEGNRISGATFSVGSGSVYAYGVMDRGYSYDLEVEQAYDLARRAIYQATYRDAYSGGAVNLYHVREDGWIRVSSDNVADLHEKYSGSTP
Procedure, shortened: (§1)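 AMO-1 myeloma clone stably expressing Ub-G76V-GFP (G418-selected). 5x10⁵ cells pulsed 1 h at 37 °C with inhibitor, washed with PBS, then chased 12 h in inhibitor-free medium (37 °C, 5% CO₂). GFP median fluorescence intensity read by flow cytometry in FITC channel.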

[2] = molecular target: T2, Proteasome Macropain subunit MB1 (Homo sapiens, UniProt P28074); assay: (§2) Inhibition of catalytic activity of constitutive proteasome 20s subunit beta5 in human Raji cells incubated for 1 hr by BODIPY(TMR)-NC-005-VS probe based competitive activity based protein profiling assay; format: cell-based
T2 sequence (P28074 whole entry): T1 sequence (whole entry)

[3] = molecular target: T1, Proteasome Macropain subunit MB1 (Homo sapiens); assay: (§3) Inhibition of catalytic activity of constitutive proteasome 20s subunit beta5 in human RPMI8226 cells incubated for 1 hr by BODIPY(TMR)-NC-005-VS probe based competitive activity based protein profiling assay; format: cell-based
Procedure, shortened: (§4)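 Live RPMI-8226 cells ((5-8)x10⁵ cells/mL; RPMI-1640, 10% FCS, GlutaMAX, pen/strep, 5% CO₂) exposed to inhibitor 1 h at 37 °C. Cells washed with PBS and lysed in digitonin/ATP buffer on ice 1 h. Lysates then labelled 1 h with the ABP cocktail and run on SDS-PAGE. In-gel fluorescence bands were normalized to mock and corrected for loading by Coomassie. IC50 from mean of three independent experiments.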

[4] = molecular target: Proteasome Macropain subunit (Homo sapiens) (UniProt P49721); assay: Inhibition of catalytic activity of constitutive proteasome 20s subunit beta2 in human RPMI8226 cells incubated for 1 hr by BODIPY(FL)-LU-112 probe based competitive activity based protein profiling assay; format: cell-based; procedure, shortened: as §4
[5] = molecular target: T3, Proteasome component C5 (Homo sapiens) (UniProt P20618); assay: Inhibition of catalytic activity of constitutive proteasome 20s subunit beta1 in human RPMI8226 cells incubated for 1 hr by Cy5-NC-001 probe based competitive activity based protein profiling assay; format: cell-based; procedure, shortened: as §4
T3 sequence (whole entry): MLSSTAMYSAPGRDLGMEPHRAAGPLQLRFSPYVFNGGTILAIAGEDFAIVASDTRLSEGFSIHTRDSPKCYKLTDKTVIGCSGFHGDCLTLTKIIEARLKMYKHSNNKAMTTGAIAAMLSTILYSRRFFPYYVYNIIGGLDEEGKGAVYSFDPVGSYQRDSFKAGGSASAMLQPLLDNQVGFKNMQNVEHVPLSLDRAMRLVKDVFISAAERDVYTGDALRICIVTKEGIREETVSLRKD

[6] = molecular target: Proteasome subunit beta type-9 (β1i, LMP2) (Homo sapiens) (UniProt P28065); assay: Inhibition of catalytic activity of immunoproteasome 20s subunit beta1 in human RPMI8226 cells incubated for 1 hr by Cy5-NC-001 probe based competitive activity based protein profiling assay
[7] = molecular target: Proteasome subunit beta type-8 (β5i, LMP7) (Homo sapiens) (UniProt P28062); assay: Inhibition of catalytic activity of immunoproteasome 20s subunit beta5 in human RPMI8226 cells incubated for 1 hr by BODIPY(TMR)-NC-005-VS probe based competitive activity based protein profiling assay
Homo sapiens = species: Homo sapiens; assay: Selectivity ratio of IC50 for immunoproteasome 20s subunit beta5 in human Raji cells to IC50 for constitutive proteasome 20s subunit beta5 in human Raji cells; format: cell-based
Procedure, shortened: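 Initial screen in Raji cell extracts. Inhibitor at 0.01, 0.1, 1.0 and 10.0 µM final for 1 h at 37 °C, then ABP cocktail 1 h. In-gel fluorescence of β5c/β5i bands normalized to mock-treated extract, giving residual activity. Run once. IC50s from this screen feed the β5i/β5c ratio.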

[8] = molecular target: T2, Proteasome Macropain subunit MB1; assay: as §3; format: cell-based; procedure, shortened: as §4
[9] = molecular target: T1, Proteasome Macropain subunit MB1 (Homo sapiens); assay: Inhibition of catalytic activity of immunoproteasome 20s subunit beta5/constitutive 20s subunit beta5 in human AMO1 cells assessed as accumulation of ubiquitinated-GFP at 100 uM after 1 hr by FACS analysis; format: cell-based; procedure, shortened: as §1
[10] = molecular target: T1, Proteasome Macropain subunit MB1 (Homo sapiens); assay: as §2; format: cell-based
[11] = molecular target: Proteasome Macropain subunit (Homo sapiens) (UniProt P49721); assay: Inhibition of catalytic activity of constitutive proteasome 20s subunit beta2 in human Raji cells incubated for 1 hr by BODIPY(FL)-LU-112 probe based competitive activity based protein profiling assay; format: cell-based
[12] = molecular target: T3, Proteasome component C5 (Homo sapiens); assay: Inhibition of catalytic activity of constitutive proteasome 20s subunit beta1 in human Raji cells incubated for 1 hr by Cy5-NC-001 probe based competitive activity based protein profiling assay; format: cell-based
[13] = molecular target: Proteasome subunit beta type-9 (β1i, LMP2) (Homo sapiens) (UniProt P28065); assay: Inhibition of catalytic activity of immunoproteasome 20s subunit beta1 in human Raji cells incubated for 1 hr by Cy5-NC-001 probe based competitive activity based protein profiling assay
[14] = molecular target: Proteasome subunit beta type-8 (β5i, LMP7) (Homo sapiens) (UniProt P28062); assay: Inhibition of catalytic activity of immunoproteasome 20s subunit beta5 in human Raji cells incubated for 1 hr by BODIPY(TMR)-NC-005-VS probe based competitive activity based protein profiling assay

inhibition [1]: Active
SMILES: COc1ccc(C[C@H](NC(=O)Cc2ccc3ccccc3c2)C(=O)N[C@@H](Cc2ccccc2)C(=O)N[C@@H](CC(C)C)C(=O)[C@@]2(C)CO2)cc1

IC50 [2]: 4.9 nM | inhibition [3]: inactive | inhibition [4]: inactive | inhibition [5]: inactive | inhibition [6]: inactive | inhibition [7]: inactive
SMILES: C[C@H](NC(=O)[C@H](Cc1ccccc1)NC(=O)[C@H](C[C@H]1CC[C@H](C2CCCCC2)CC1)NC(=O)[C@H](Cc1ccccc1)N=[N+]=[N-])C(=O)[C@@]1(C)CO1

IC50 [2]: 28 nM | IC50 [8]: 274 nM | inhibition [9]: Active
SMILES: CC(C)C[C@H](NC(=O)CN1CCOCC1)C(=O)N[C@@H](C[C@H]1CC[C@H](C2CCCCC2)CC1)C(=O)N[C@@H](Cc1ccccc1)C(=O)N[C@@H](C)C(=O)[C@@]1(C)CO1
Ratio IC50 (Homo sapiens): 814

pIC50(app) [10]: 8.68 | IC50 [2]: 2.1 nM | pIC50(app) [11]: 6.95 | pIC50(app) [12]: 6.75 | pIC50(app) [13]: 6.88 | pIC50(app) [14]: 8.11
SMILES: COc1ccc(C[C@H](NC(=O)[C@H](Cc2ccccc2)N=[N+]=[N-])C(=O)N[C@@H](Cc2ccccc2)C(=O)N[C@@H](CC(C)C)C(=O)[C@@]2(C)CO2)cc1
